Consider 54 sequences from the array DNA melting data of Ke et al. (doi:10.1101/2024.01.08.574731).

Data set [1] is described as follows: melting temperature; fluorescence melt of hairpins on a sequencing array, two-state fit, raised by 9.35 °C to match UV melts. The note with it: sodium 0.088 M. A digest of the protocol: (§1)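 Melting temperature and folding enthalpy were derived from bootstrapped two-state fits. The fitted temperatures were raised by 9.35 °C to agree with UV melts, and four replicates were combined by inverse variance. The underlying data were Cy3 fluorescence images of library hairpins, with annealed Cy3 and quencher oligos, on a sequenced MiSeq flow cell in 50 mM Na-HEPES pH 8.0, 25 mM NaCl, taken in 2.5 °C steps up to 60 °C, normalised to pre-quench Cy3 and to control constructs.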

Data set [2] is described as follows: folding enthalpy; higher = less favourable; fluorescence melt of hairpins on a sequencing array, two-state fit. Conditions: sodium 0.088 M. A digest of the protocol:
as §1

For GCCGCGCGAAAGCGTCGC ((..(((....)))..)), the Tm in data set [1] came out at 58 °C. For the same sequence, the folding enthalpy in data set [2] is -10.1 kcal/mol.
Taken in the same sequence, the figures for GCCGCGCGAAAGCGTTGC ((..(((....)))..)) were 44.1 °C and -14.6 kcal/mol.
On the same counts, the results for GCCGCGCGAAAGCTCAGC ((.(.((....)).).)) are 35.1 °C and -10.8 kcal/mol.
Consider GCCGCGGGAAACCACGGC ((((.((....)).)))), for which the Tm in data set [1] is 63.6 °C. Besides, in data set [2], the folding enthalpy was -38.4 kcal/mol.
With GCCGCGGGAAACCGCGAC (.(((((....))))).), in data set [1], the Tm was determined as 59.7 °C. For the same sequence, the folding enthalpy in data set [2] was -10.8 kcal/mol.
On the same counts, the results for GCCGCTGGAAACAGTGGC (((.(((....))).))) are 62.9 °C and -50.7 kcal/mol.
On to GCCGGACCGAAAGGTGGC (((..(((....)))))), for which, in data set [1], the Tm was 53.4 °C. Besides, the folding enthalpy in data set [2] was -26.9 kcal/mol.
As for GCCGGATCGAAAGATGGC (((..(((....)))))), the Tm in data set [1] amounted to 46 °C. In data set [2], the folding enthalpy was -17.6 kcal/mol.
Take GCCGGCGAAAGCCCAGGC ((((((....)))..))): the Tm in data set [1] was 57.5 °C. The folding enthalpy in data set [2] was -19.4 kcal/mol.
On the same counts, the results for GCCGGCGAAAGCCCGGGC ((((((....)))..))) are 62.1 °C and -17.6 kcal/mol.
Taken in the same sequence, the figures for GCCGGCGAAAGCCGAGGC ((((((....)))..))) were 63.1 °C and -13.4 kcal/mol.
For the sequence GCCGGCGAAAGCCGCGGC ((((((....)))..))), the Tm in data set [1] was 65.3 °C. Moreover, the folding enthalpy in data set [2] was -11.9 kcal/mol.
Taken in the same sequence, the figures for GCCGGCGAAAGCCGTGGC ((((((....)))..))) were 58.4 °C and -13.1 kcal/mol.
Taken in the same sequence, the figures for GCCGGGCGAAAGCCGCGC ((..(((....)))..)) were 60.1 °C and -15.2 kcal/mol.
Taken in the same sequence, the figures for GCCGGGCGAAAGCCTTGC ((..(((....)))..)) were 40.2 °C and -12.4 kcal/mol.
Turning to GCCGGGCGAAAGCGAGGC (((..((....))..))), the Tm in data set [1] came to 66.1 °C. Besides, the folding enthalpy in data set [2] is -43.3 kcal/mol.
Taken in the same sequence, the figures for GCCGGGCGAAAGCGCAGC ((.(.((....)).).)) were 43.3 °C and -13.2 kcal/mol.
Taken in the same sequence, the figures for GCCGGGCGAAAGCGCCGC ((.(.((....)).).)) were 48.7 °C and -11.5 kcal/mol.
Taken in the same sequence, the figures for GCCGGGCGAAAGCTGGGC (((..((....))..))) were 61.2 °C and -26.3 kcal/mol.
In the case of GCCGGTCGAAAGACGGGC (((.(((....))).))), in data set [1], the Tm was 63.9 °C. Further, the folding enthalpy in data set [2] is -39.9 kcal/mol.
Taken in the same sequence, the figures for GCCGTAACGAAAGTTGGC (((..(((....)))))) were 49.4 °C and -20.9 kcal/mol.
On the same counts, the results for GCCGTACGAAAGTAGGC (((.(((....)))))) are 67.4 °C and -33.6 kcal/mol.
On the same counts, the results for GCCGTAGGAAACTACGAC (.(((((....))))).) are 40.8 °C and -18.5 kcal/mol.
On to GCCGTAGGAAACTGTGGC (((..((....))..))), for which the Tm in data set [1] was 43.3 °C. Further, in data set [2], the folding enthalpy is -11.4 kcal/mol.
On the same counts, the results for GCCGTCACGAAAGTGGGC (((..(((....)))))) are 48.5 °C and -19.5 kcal/mol.
On the same counts, the results for GCCGTCGAAAGACAGGGC ((((((....)))..))) are 54.4 °C and -38.8 kcal/mol.
On the same counts, the results for GCCGTCGAAAGACCAGGC ((((((....)))..))) are 48.9 °C and -17.5 kcal/mol.
Turning to GCCGTGCGAAAGCACAGC ((.((((....)))).)), the Tm in data set [1] came out at 61.2 °C. In addition, the folding enthalpy in data set [2] was -14 kcal/mol.
On the same counts, the results for GCCGTGCGAAAGCAGCGC ((..(((....)))..)) are 55.9 °C and -13.9 kcal/mol.
Regarding GCCGTGCGAAAGCAGTGC ((..(((....)))..)), in data set [1], the Tm stood at 44.7 °C. In data set [2], the folding enthalpy is -12.4 kcal/mol.
Taken in the same sequence, the figures for GCCGTGCGAAAGCCTGGC (((..((....))..))) were 56.2 °C and -20.4 kcal/mol.
Taken in the same sequence, the figures for GCCGTGCGAAAGCGCTGC ((.(.((....)).).)) were 49 °C and -19.6 kcal/mol.
Turning to GCCGTGCGAAAGCTAGGC (((..((....))..))), in data set [1], the Tm came out at 66.9 °C. Also, the folding enthalpy in data set [2] is -32 kcal/mol.
GCCGTGCGAAAGCTTGGC (((..((....))..))): in data set [1], the Tm turned out to be 59.6 °C. Also, the folding enthalpy in data set [2] is -28.5 kcal/mol.
Taken in the same sequence, the figures for GCCGTTACGAAAGTAGGC (((..(((....)))))) were 54.8 °C and -33.1 kcal/mol.
Regarding GCCGTTCGAAAGAAGGGC (((.(((....))).))), the Tm in data set [1] was found to be 60.2 °C. For the same sequence, in data set [2], the folding enthalpy is -44 kcal/mol.
In the case of GCCGTTGGAAACAGTGGC (((..((....))..))), the Tm in data set [1] came out at 43.6 °C. Moreover, the folding enthalpy in data set [2] is -14.4 kcal/mol.
On the same counts, the results for GCCTAACGAAAGTTGGC (((.(((....)))))) are 53.7 °C and -31.3 kcal/mol.
Taken in the same sequence, the figures for GCCTAAGGAAACTTAGGC (((((((....))))))) were 58.3 °C and -40.1 kcal/mol.
For GCCTACGAAAGTAAGGGC ((((((....)))..))), in data set [1], the Tm came to 46.8 °C. The folding enthalpy in data set [2] is -23.9 kcal/mol.
On the same counts, the results for GCCTACGAAAGTAGAGGC ((((((....)))..))) are 49.3 °C and -22.7 kcal/mol.
Taken in the same sequence, the figures for GCCTACGAAAGTAGCGGC ((((((....)))..))) were 49.6 °C and -19.5 kcal/mol.
Regarding GCCTACGAAAGTATCGGC ((((((....)))..))), the Tm in data set [1] came to 40.6 °C. The folding enthalpy in data set [2] is -24.7 kcal/mol.
GCCTACGAAAGTATTGGC ((((((....)))..))): the Tm in data set [1] stood at 43.4 °C. In data set [2], the folding enthalpy was -20.5 kcal/mol.
Turning to GCCTACGCGAAAGCGGGC (((..(((....)))))), in data set [1], the Tm was determined as 62.1 °C. Also, the folding enthalpy in data set [2] is -14.8 kcal/mol.
On the same counts, the results for GCCTACGGAAACACAGGC ((((..(....)..)))) are 34.6 °C and -23.3 kcal/mol.
GCCTACGGAAACATAGGC (((((.(....).))))): in data set [1], the Tm is 40.3 °C. In addition, the folding enthalpy in data set [2] was -28.9 kcal/mol.
On the same counts, the results for GCCTAGCCGAAAGGCGGC (((..(((....)))))) are 59.7 °C and -14.1 kcal/mol.
Taken in the same sequence, the figures for GCCTAGCGAAAGCACGGC (((..((....))..))) were 54.9 °C and -20.3 kcal/mol.
Take GCCTAGCGAAAGCAGGGC (((..((....))..))): the Tm in data set [1] was 62.4 °C. Besides, the folding enthalpy in data set [2] is -24 kcal/mol.
On the same counts, the results for GCCTAGCGAAAGCATGGC (((..((....))..))) are 61.2 °C and -30.7 kcal/mol.
Taken in the same sequence, the figures for GCCTAGCGAAAGCCAGGC ((((.((....)).)))) were 62.2 °C and -29.4 kcal/mol.
On the same counts, the results for GCCTAGCGAAAGCCGGGC (((..((....))..))) are 57.1 °C and -20.1 kcal/mol.
For GCCTAGCGAAAGCCTGGC (((..((....))..))), the Tm in data set [1] was 52.1 °C. The folding enthalpy in data set [2] is -19.6 kcal/mol.
